Assay outcomes from PubChem.
Rows were chosen to be rich in hits. Some 2.5% of all compounds tested hit in one or more screens of this group.
SENP7 block: blocks the human protease SENP7 | Q9BQF6 | recombinant SENP7, Z-RLRGG-aminoluciferin luminescence, 40 min | inhibition, % at 5 µM | actives 1.5% (n = 330,000);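 active = inhibition above about 50% at the single test dose, limit read from the data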;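 note: plate controls were DMSO with enzyme for no effect and no enzyme buffer wells for full effect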
SENP1 FRET inh: blocks the human SENP1 SUMO protease catalytic domain | actives 0.21% (n = 360,000) | recombinant SENP1 catalytic domain, CyPet-SUMO1-YPet FRET cleavage | inhibition, % at 10 µM | Q9P0U3;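 active = inhibition at least 30% at 10 µM, raw YFP signal under a set limit, fluorescence ratio 0.5 to 1.5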;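 note: 0% = enzyme with DMSO and 100% = no enzyme wells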
Target sequence (Q9P0U3 419-644 limits assumed): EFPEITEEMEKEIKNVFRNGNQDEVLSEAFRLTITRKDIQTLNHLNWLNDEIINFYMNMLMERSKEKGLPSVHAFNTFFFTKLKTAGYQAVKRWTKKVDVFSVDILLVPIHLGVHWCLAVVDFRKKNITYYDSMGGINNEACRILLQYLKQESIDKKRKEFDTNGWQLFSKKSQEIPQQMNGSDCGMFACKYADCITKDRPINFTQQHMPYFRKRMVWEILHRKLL
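material = recombinant human SENP1 catalytic domain, His6-tagged | quantity = 20 pM enzyme | reagent = 25 nM SUMO1 FRET substrate | compound dosing = 10 µM single point, 0.5% DMSO | timing = 50 min enzyme reaction, room temperature, light-protected | detection = FRET, CFP and YFP emission | control set = no-enzyme low, enzyme-DMSO high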
SENP8 block-1: inhibitors of human SENP8 protease. actives 0.64% (n = 360,000). inhibition, % at 20 µM. recombinant SENP8, Nedd8 substrate fluorescence. Q96LD8. AID 602440; in the data active = inhibition mostly above about 40%, no sharp cut-off; inactive = mostly below about 27%
SENP6 block: inhibitors of human SENP6 protease. Q9GZR1. Recombinant SENP6 catalytic domain, aminoluciferin luminescence. inhibition, % at 10 µM. actives 1.8% (n = 330,000). AID 2599;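 active = inhibition above about 50% at the single tested dose, limit read from the data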;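 note: plate controls were DMSO wells with enzyme for no effect and DMSO wells lacking enzyme for full effect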
SENP8 block-2: SENP8 protease inhibition; AID 2540; purified SENP8, Z-RLRGG-aminoluciferin cleavage, luminescence; actives 1.2% (n = 330,000); inhibition, % at 10 µM; in the data active = inhibition above about 50%
SENP8 conf: confirmation of human SENP8 protease inhibitors; actives 40% (n = 6,200); AID 488912; Recombinant SENP8, Z-RLRGG-aminoluciferin luminescence, 60 min; inhibition, % at 12.5 µM; shares compounds with SENP7 block;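 active = mean inhibition across replicates above about 50%, limit read from the data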
SENP6 conf: confirmation of human SENP6 protease inhibitors; shares compounds with SENP7 block; recombinant SENP6, Z-RLRGG-aminoluciferin luminescence; inhibition, % at 12.5 µM; actives 58% (n = 6,200); AID 488915
SENP7 conf: confirmation of human SENP7 protease inhibitors | shares compounds with SENP7 block | AID 488917 | inhibition, % at 12.5 µM | actives 69% (n = 6,200) | recombinant SENP7, Z-RLRGG-aminoluciferin luminescence, 40 min
Casp3 select: selectivity test for SENP inhibitors: human caspase-3 inhibition; inhibition, % at 12.5 µM; purified caspase-3, Z-DEVD-aminoluciferin luminescence, 60 min; actives 60% (n = 6,200); AID 488918; shares compounds with SENP7 block;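 active = mean inhibition above about 50%, limit read from the data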;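 note: plate controls were enzyme with DMSO for no effect and wells without caspase-3 for full effect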
Target sequence (P42574 28-227 limits assumed): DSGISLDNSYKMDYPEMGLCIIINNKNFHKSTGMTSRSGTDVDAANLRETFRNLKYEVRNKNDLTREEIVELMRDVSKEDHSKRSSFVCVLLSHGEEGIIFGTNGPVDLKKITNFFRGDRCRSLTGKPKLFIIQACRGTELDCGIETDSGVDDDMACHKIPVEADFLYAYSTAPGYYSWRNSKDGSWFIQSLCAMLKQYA
SENP luc ctr: luminescence interference (SENP counter-screen) | shares compounds with SENP7 block | inhibition, % at 12.5 µM | actives 39% (n = 6,200) | Pre-incubated SENP8/Z-RLRGG-aminoluciferin, luciferase luminescence interference | AID 488919;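 active = mean inhibition above about 50% when retested at one dose, limit read from the data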;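 note: plate controls were DMSO wells with completed reaction for no effect and substrate without enzyme for full effect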
Starred values were filed as active, the others as inactive; i = inactive; x = no result given.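 Rule for the calls, unless noted: active = mean inhibition above about 50% in the one-dose retest (limit read from the data); inactive = the rest.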

SMILES	SENP7 block	SENP1 FRET inh	SENP8 block-1	SENP6 block	SENP8 block-2	SENP8 conf	SENP6 conf	SENP7 conf	Casp3 select	SENP luc ctr
O=C(Nc1ccc(S(=O)(=O)N2CCCCCC2)cc1)c1[nH]ncc1[N+](=O)[O-]	41	1	10	75*	75*	-7	72*	90*	65*	78*
COc1ccccc1NC(=S)NNC(=O)c1ccc(Cl)cc1Cl	54*	3	3	72*	47	23	18	5	1	22
COc1ccccc1NS(=O)(=O)c1cccc(-n2c(O)c(C=Nc3ccccc3C(=O)O)c3ccccc3c2=O)c1	6	-68	2	52*	21	41	38	37	18	4
CC(C)Oc1ccc(/C=C/C(=O)NCC2COc3ccccc3O2)cc1 (stereo not drawn)	4	0	17	-12	-2	x	x	x	x	x
CC(C)(C)NC(=O)COc1ccc2oc3c(c2c1)CCCC3	2	-4	2	-3	-2	x	x	x	x	x
CCNC(=O)C1(C)CCN(C(=O)c2ccc3c(c2)OCO3)C1 (stereo not drawn)	x	1	8	x	x	x	x	x	x	x
COc1ccc(OC)c(N/C(C)=C/C(=O)c2ccccc2)c1	2	0	26	7	-6	x	x	x	x	x
O=C(O/N=C1/CCSc2ccccc21)c1ccc(F)cc1	87*	3	3	42	50	73*	92*	89*	79*	39
Nc1ccc(-n2ccnc2)cc1	1	1	18	-1	-3	x	x	x	x	x
O=C(NCc1cccs1)C1CCC(=O)N(Cc2cccc(C(F)(F)F)c2)C1 (stereo not drawn)	-7	2	1	-6	-10	x	x	x	x	x
O=C(COC(=O)c1ccc([N+](=O)[O-])s1)NCc1ccccc1	48	2	12	73*	62*	58*	72*	21	-1	-8
N#CC1=C(N)Oc2c(oc(CO)cc2=O)C1c1ccsc1 (stereo not drawn)	-2	-45	-24	9	-4	x	x	x	x	x
O=C(/C=C/Nc1ccc(F)cc1)c1ccc(Br)cc1	79*	-25	-166	1	37	4	8	12	36	-3
COc1cccc(CNC(=O)c2ccc(CS(=O)c3ccccc3)o2)c1 (stereo not drawn)	14	0	-1	-20	-8	x	x	x	x	x
COc1ccc(-c2nnc(-c3ccc(F)cc3)o2)cc1	69*	0	-96	58*	57*	8	9	12	1	8
CC(C)Cc1cc(C(C)(C)C)ccc1OC(=S)N(C)C	-8	1	15	-9	-5	x	x	x	x	x
O=C(Nc1nc2c(s1)CCCC2)c1ccc(N2C(=O)CCC2=O)cc1	3	1	-15	3	-17	x	x	x	x	x
N/C(=N\OC(=O)c1ccc(Cl)cc1[N+](=O)[O-])c1ccccn1	51*	0	3	59*	53*	38	43	77*	77*	4
COc1cccc2sc(Nc3nc(-c4ccccn4)cs3)nc12	45	-15	-84	65*	42	-7	56*	85*	28	12
Cn1cccc1C(=O)C(=O)Nc1ccc(F)c(F)c1	83*	4	8	89*	80*	43	39	77*	53*	42
Cc1ccc(C(=O)N2NC(c3ccc(F)cc3)C3C(=O)N(c4ccc(C)cc4)C(=O)C32)cc1 (stereo not drawn)	-10	5	15	-4	0	x	x	x	x	x
O=C(O)c1ccc(-c2noc(-c3ccccc3Cl)n2)cc1	88*	2	9	97*	97*	99*	99*	103*	98*	98*
O=C1C(C=Nc2ccc(F)cc2)=C(O)c2ccccc21	95*	3	23	76*	74*	51*	54*	67*	66*	20
N=c1oc2cc(O)ccc2cc1C(=O)Nc1ccc(Cl)cc1	7	-21	-322	55*	54*	-3	11	22	19	19
Cc1ccc(C(=O)c2sc3nsc(C)c3c2N)cc1	53*	-17	16	57*	27	12	27	60*	41	11
SMILES	SENP7 block	SENP1 FRET inh	SENP8 block-1	SENP6 block	SENP8 block-2	SENP8 conf	SENP6 conf	SENP7 conf	Casp3 select	SENP luc ctr
COC1CC(N)C2OC(c3ccccc3)OCC2O1 (stereo not drawn)	x	0	21	x	x	x	x	x	x	x
COc1ccc(/C=N/Nc2nccnc2Cl)cc1	97*	2	-106	95*	95*	98*	99*	103*	99*	97*
N/C(=N\OC(=O)CC1CCCCC1)c1cccc(Br)c1	22	4	6	37	12	x	x	x	x	x
Cc1c(N2C(=O)CSC23C(=O)Nc2ccccc23)c(=O)n(-c2ccccc2)n1C (stereo not drawn)	0	0	3	-34	-1	x	x	x	x	x
CCOC(=O)c1c(Nc2ccccc2)sc(/C=C2\C=Nc3ccccc32)c1O	3	-31	-121	-3	2	x	x	x	x	x
Cc1cc(C)c(C#N)c(N2CCCC(C(N)=O)C2)n1 (stereo not drawn)	-9	-10	i	-10	-8	x	x	x	x	x
COc1cccc(C(=O)Cn2c(=N)n(C)c3ccccc32)c1	14	-1	2	64*	43	12	4	3	22	45
Fc1ccccc1NC(=S)Nc1cccc2cnccc12	78*	-18	-250	92*	87*	15	41	26	7	16
COc1ccc(CCC(=O)N2CCN(S(=O)(=O)c3cccc(C(F)(F)F)c3)CC2)cc1OC	-6	2	22	-6	-9	x	x	x	x	x
COc1cccc2sc3ccc(C#CC4(O)CCCCC4)cc3c(=O)c12	88*	-50	-320	93*	89*	91*	95*	100*	82*	46
O=C(Nc1ccon1)c1ccc(Br)s1	-17	3	0	-17	-17	x	x	x	x	x
Cc1ccc(S(=O)(=O)N2C[C@H]3n4c(=O)ccc(=O)n4C[C@H](OC(=O)NCC4CCCCC4)[C@@]3(O)C2)cc1	x	-2	1	x	x	x	x	x	x	x
Cc1ccc(O)c(/C=N/NC(=O)c2[nH]ncc2Br)c1	93*	2	11	77*	89*	25	21	39	38	42
Cc1cc(C)cc(NS(=O)(=O)c2cccs2)c1	2	0	12	14	6	x	x	x	x	x
